Measurements from ChEMBL document CHEMBL3779860, “A Designed Tryptophan- and Lysine/Arginine-Rich Antimicrobial Peptide with Therapeutic Potential for Clinical Antibiotic-Resistant Candida albicans Vaginitis” (J Med Chem, 2016).

Tests used:
Mus musculus [1] = experiment: (§1) Antiinflammatory activity in antibiotic resistant Candida albicans clinical isolate 08030809 induced mouse vaginitis model assessed as microabscess number in vaginal tissue at 50 ug administered as intravaginal instillation measured on day 6 by hematoxylin-eosin staining based microscopic method (reference value: 61); format: functional, Vagina
Outline: (§2)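 Mice given weekly subcutaneous estradiol valerate (0.5 mg in 0.1 mL vegetable oil) 72 h before infection. Infected intravaginally with 20 µL of 10^7 CFU/mL C. albicans 08030809. Intravaginal instillation of 20 µL daily for 16 days. Vaginal canals excised after lavage, formalin-fixed, paraffin-embedded, HE-stained. Microabscesses counted per high-power field over 6 fields per section, three independent experiments.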

Candida albicans [2] = experiment: Antimicrobial activity against antibiotic resistant Candida albicans clinical isolate 08030809 assessed as clone count at MIC after 1 min by colony counting assay (reference value: 62 +/- 7 CFU); format: functional
Candida albicans [3] = experiment: Antimicrobial activity against antibiotic resistant Candida albicans clinical isolate 08032710 compound treated in double distilled water measured after 36 hrs by disc diffusion method; format: functional; settings: isolate 08032710, 36 h
Outline: (§3)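 Salt-tolerance test: peptide at 2 mg/mL was prepared in sterile ddH2O, in 150 mM NaCl, or in PBS (150 mM NaCl, 2.7 mM KCl, 1.5 mM KH2PO4, 8 mM K2HPO4, pH 7.2). Anti-C. albicans activity was then assessed by inhibition zone on Sabouraud medium with 0.7% agar.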

Mus musculus [4] = experiment: Antiinflammatory activity in antibiotic resistant Candida albicans clinical isolate 08030809 induced mouse vaginitis model assessed as reduction in IL-10 secretion in vaginal tissue at 50 ug administered as intravaginal instillation measured on day 10 by ELISA; format: functional, Vagina
Outline: (§4)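 Same estradiol-primed mouse model, infected intravaginally with C. albicans 08030809 and treated by intravaginal instillation (20 µL/mouse). Vaginal canals excised on day 10 of treatment and homogenised in 0.9% NaCl. Supernatant taken after 2,000 g for 15 min. TNF-α, IL-6, IL-1β and IL-10 measured by ELISA. Mean ± SE of three independent experiments; unpaired t-test versus vehicle.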

Mus musculus [5] = experiment: Antiinflammatory activity in antibiotic resistant Candida albicans clinical isolate 08030809 induced mouse vaginitis model assessed as reduction in IL-10 secretion in vaginal tissue administered as intravaginal instillation measured on day 10 by ELISA; format: functional, organism-based; settings: Vagina; outline: as §4
Candida albicans [6] = experiment: Antimicrobial activity against antibiotic resistant Candida albicans clinical isolate 08030102 after 16 hrs by broth dilution method; format: functional; settings: isolate 08030102, 16 h
Outline: (§5)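 Broth microdilution in Sabouraud liquid medium. Samples are stocks in 0.9% NaCl, 10 µL added to 90 µL broth plus 100 µL of 2 × 10^5 CFU/mL yeast suspension. Incubated 16 h at 28°C, growth read by A600. MIC is the lowest concentration completely inhibiting growth; mean of three independent experiments.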

Candida albicans [7] = experiment: Antimicrobial activity against antibiotic resistant Candida albicans clinical isolate 08030809 assessed as clone count at 5 times MIC after 30 mins by colony counting assay (reference value: 156 +/- 16 CFU); format: functional
Candida albicans [8] = experiment: Antimicrobial activity against antibiotic resistant Candida albicans clinical isolate 08030809 in mouse vaginitis model assessed as decrease in colony count in lavage liquid of vagina at 50 ug administered as intravaginal instillation measured on day 11; format: functional
Candida albicans [9] = experiment: Antimicrobial activity against antibiotic resistant Candida albicans clinical isolate 08030809 in mouse vaginitis model assessed as decrease in colony count in lavage liquid of vagina at 50 ug administered as intravaginal instillation measured on day 6; format: functional
Candida albicans [10] = experiment: Antimicrobial activity against antibiotic resistant Candida albicans clinical isolate 08030809 assessed as clone count at 5 times MIC after 10 mins by colony counting assay (reference value: 102 +/- 11 CFU); format: functional
Candida albicans [11] = experiment: Antimicrobial activity against antibiotic resistant Candida albicans clinical isolate 08030809 assessed as clone count at 10 times MIC after 3 hrs by colony counting assay (reference value: 3687 +/- 543 CFU); format: functional
Mus musculus [12] = experiment: Antiinflammatory activity in antibiotic resistant Candida albicans clinical isolate 08030809 induced mouse vaginitis model assessed as reduction in TNF-alpha secretion in vaginal tissue administered as intravaginal instillation measured on day 10 by ELISA; format: functional, organism-based; settings: Vagina; outline: as §4
Candida albicans [13] = experiment: Antimicrobial activity against antibiotic resistant Candida albicans clinical isolate 08030809 in mouse vaginitis model assessed as decrease in colony count in lavage liquid of vagina at 20 ug administered as intravaginal instillation measured on day 11; format: functional
Mus musculus [14] = experiment: Antiinflammatory activity in antibiotic resistant Candida albicans clinical isolate 08030809 induced mouse vaginitis model assessed as reduction in TNF-alpha secretion in vaginal tissue at 20 ug administered as intravaginal instillation measured on day 10 by ELISA; format: functional, Vagina; outline: as §4
Candida albicans [15] = experiment: Antimicrobial activity against antibiotic resistant Candida albicans clinical isolate 08030809 assessed as clone count at MIC after 6 hrs by colony counting assay (reference value: 14536 +/- 2467 CFU); format: functional
Candida albicans [16] = experiment: Antimicrobial activity against antibiotic resistant Candida albicans clinical isolate 08030809 assessed as clone count at 5 times MIC after 1 hr by colony counting assay (reference value: 228 +/- 23 CFU); format: functional
Candida albicans [17] = experiment: Antimicrobial activity against antibiotic resistant Candida albicans clinical isolate 08032821 compound treated in double distilled water measured after 36 hrs by disc diffusion method; format: functional; settings: isolate 08032821, 36 h; outline: as §3
Mus musculus [18] = experiment: Antiinflammatory activity in antibiotic resistant Candida albicans clinical isolate 08030809 induced mouse vaginitis model assessed as reduction in IL-6 secretion in vaginal tissue at 20 ug administered as intravaginal instillation measured on day 10 by ELISA; format: functional, Vagina; outline: as §4
Candida albicans [19] = experiment: Antimicrobial activity against antibiotic resistant Candida albicans clinical isolate 08030401 after 16 hrs by broth dilution method; format: functional; settings: isolate 08030401, 16 h; outline: as §5
Candida albicans [20] = experiment: Antimicrobial activity against antibiotic resistant Candida albicans clinical isolate 08030809 in mouse vaginitis model assessed as decrease in colony count in lavage liquid of vagina at 20 ug administered as intravaginal instillation measured on day 16; format: functional
Staphylococcus aureus = experiment: Antimicrobial activity against Staphylococcus aureus ATCC 2592 assessed as inhibition of […] growth after 16 hrs by broth dilution method; format: functional; settings: ATCC 2592, 16 h
Outline: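 Broth dilution in LB broth; 100 µL of 2 × 10^5 CFU/mL bacterial suspension plus 10 µL sample (stock series in 0.9% NaCl) in 90 µL broth, 37°C for 16 h. Growth read as A600; MIC is the lowest concentration completely inhibiting growth. Mean of three independent experiments run in duplicate.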

Candida albicans [21] = experiment: Antimicrobial activity against antibiotic resistant Candida albicans clinical isolate 08032821 compound treated in NaCl solution measured after 36 hrs by disc diffusion method; format: functional; settings: isolate 08032821, 36 h; outline: as §3
Mus musculus [22] = experiment: as §1, with “20” for “50”; format: functional, Vagina; outline: as §2
Mus musculus [23] = experiment: Antiinflammatory activity in antibiotic resistant Candida albicans clinical isolate 08030809 induced mouse vaginitis model assessed as reduction in IL-1beta secretion in vaginal tissue at 20 ug administered as intravaginal instillation measured on day 10 by ELISA; format: functional, Vagina; outline: as §4
Candida albicans [24] = experiment: Antimicrobial activity against antibiotic resistant Candida albicans clinical isolate 08032710 compound treated in NaCl solution measured after 36 hrs by disc diffusion method; format: functional; settings: isolate 08032710, 36 h; outline: as §3

Substance: H-VKRWKKWRWKWKKWV-NH2
- Activity (Mus musculus [1]): 7
- Activity (Candida albicans [2]): 18 CFU
- MIC (Candida albicans [3]): 2.79 µg/mL
- inhibition (INH) (Mus musculus [4]): 45%
- Activity (Mus musculus [5]): Dose-dependent effect
- MIC (Candida albicans [6]): 3.13 µg/mL
- Activity (Candida albicans [7]): 0 CFU
- inhibition (INH) (Candida albicans [8]): 66%
- inhibition (INH) (Candida albicans [9]): 48%
- Activity (Candida albicans [10]): 9 CFU
- Activity (Candida albicans [11]): 0 CFU
- Activity (Mus musculus [12]): Dose-dependent effect
- inhibition (INH) (Candida albicans [13]): 37%
- inhibition (INH) (Mus musculus [14]): 32%
- Activity (Candida albicans [15]): 0 CFU
- Activity (Candida albicans [16]): 0 CFU
- MIC (Candida albicans [17]): 2.65 µg/mL
- inhibition (INH) (Mus musculus [18]): 46%
- MIC (Candida albicans [19]): 4.69 µg/mL
- inhibition (INH) (Candida albicans [20]): 71%
- MIC (Staphylococcus aureus): 1.17 µg/mL
- MIC (Candida albicans [21]): 2.65 µg/mL
- Activity (Mus musculus [22]): 16
- inhibition (INH) (Mus musculus [23]): 44%
- MIC (Candida albicans [24]): 2.79 µg/mL
